These results are taken from ChEMBL document CHEMBL1212858, “New bioactive halenaquinone derivatives from South Pacific marine sponges of the genus Xestospongia” (Bioorg Med Chem, 2010).

One data set addresses T1, Phospholipase A2 (Apis mellifera, UniProt P00630).
T1 sequence (P00630 whole entry): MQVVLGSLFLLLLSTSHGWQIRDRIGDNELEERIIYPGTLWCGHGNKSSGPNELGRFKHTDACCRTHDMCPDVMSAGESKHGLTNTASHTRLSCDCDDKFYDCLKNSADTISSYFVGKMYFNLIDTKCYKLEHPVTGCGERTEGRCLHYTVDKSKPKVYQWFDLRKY
The data set can be described thus: Inhibition of bee venom phospholipase A2 after 5 mins by spectrophotometric analysis. The essentials:
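Colorimetric assay with Apis mellifera venom PLA2, added as 2 µL of a 1 mg/mL […]. Test material in DMSO was preincubated with the enzyme for 1 h at 25 °C. Substrate solution was then added: L-α-phosphatidylcholine 3.5 mM, phenol red 0.055 mM, NaCl 100 mM, CaCl2 10 mM, Triton 7 mM, pH 7.6. Absorbance at 550 nm was read at 0 and 5 min, in duplicate. Manoalide as positive control.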

Another data set has as its system Vero. In words: Cytotoxicity against african green monkey Vero cells assessed as inhibition of [3H]hypoxanthine incorporation after 48 hrs. It is filed as cell-based. Particulars: Chlorocebus sabaeus. The essentials: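 VERO cells (10^5 cells/well) exposed 48 h to serial dilutions in culture medium of a 10 mg/mL DMSO mother solution; growth inhibition by 3H-hypoxanthine incorporation (9.25 kBq/well). Highest concentration tested 20 µg/mL. IC50 read graphically from inhibition-versus-concentration plots; triplicates on three independent occasions, mean ± SEM (n = 3). Doxorubicin positive control.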

The test system of data set [1] is Plasmodium falciparum. In words: Antiplasmodial activity against chloroquine-resistant Plasmodium falciparum FcB1 after 48 hrs. Particulars: FcB1/Columbia. In kind it is functional, organism-based. The essentials:
(§1)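 Ring-stage P. falciparum cultures synchronised by magnetic purification plus D-sorbitol lysis. Compounds from a 10 mg/mL DMSO mother solution were serially diluted in culture medium and incubated 48 h with parasitised erythrocytes (2% haematocrit, 1% parasitaemia). Growth was followed by 3H-hypoxanthine incorporation (9.25 kBq/well). IC50 was read graphically from inhibition–concentration plots. Triplicates, three independent experiments; chloroquine as positive control.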

The nature of data set [2]: Selectivity ratio of IC50 for african green monkey (Cercopithecus aethiops) Vero cells to IC50 for chloroquine-resistant Plasmodium falciparum FcB1. The conditions noted are these: read-out: Ratio IC50. It is filed as ADME, cell-based. In a few lines: (§2)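 Compounds were serially diluted from a 10 mg/mL DMSO stock into medium and added to VERO cells (10^5 cells/well) or to synchronised ring-stage P. falciparum (2% haematocrit, 1% parasitaemia). Read-out was 3H-hypoxanthine incorporation, with IC50 read graphically. Triplicates, three independent times; doxorubicin and chloroquine as controls.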

The nature of data set [3]: Inhibition of Saccharomyces cerevisiae FTase after 15 mins by fluorimetric analysis. The essentials:
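Partially purified recombinant yeast FTase (2.2 mg/mL, 0.1 mL per 7.0 mL peptide solution) with dansyl-GCVLS peptide in 53 mM Tris/HCl pH 7.5, 5.8 mM DTT, 6 mM MgCl2, 12 µM ZnCl2, 0.09% CHAPS. Inhibitors added from DMSO; started with farnesyl pyrophosphate (10 µM stock). Fluorescence (ex 340/em 486 nm) followed 15 min at 30 °C; duplicates, run twice.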

The target in data set [4] is Protein farnesyltransferase (Homo sapiens, UniProt P49354+P49356). In words: Inhibition of human FTase after 15 mins by fluorimetric analysis. It is filed as protein-complex assay. The essentials:
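Partially purified human FTase (1.5 mg/mL, 5 µL per 1 mL peptide solution) with dansyl-GCVLS peptide in Tris/HCl pH 7.5 buffer with DTT, MgCl2, ZnCl2 and 0.18% octyl-D-glucopyranoside in place of CHAPS. Inhibitors added from DMSO; started with farnesyl pyrophosphate (10 µM stock). Fluorescence (ex 340/em 486 nm) read 15 min at 30 °C; duplicates, run twice.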

Data set [5] can be described thus: Selectivity ratio of IC50 for african green monkey (Cercopithecus aethiops) Vero cells to IC50 for chloroquine-sensitive Plasmodium falciparum 3D7. In kind it is ADME, cell-based. Particulars: read-out: Ratio IC50. The essentials: as §2
Data set [6] concerns Plasmodium falciparum. In words: Antiplasmodial activity against chloroquine-sensitive Plasmodium falciparum 3D7 after 48 hrs. Particulars: 3D7, 48 h. In kind it is functional, organism-based. The essentials: as §1

Counter-ions that a name gives are not always drawn.

The term IC50 denotes the midpoint of a concentration-inhibition curve. Take `CC1=C(CC/C(C)=C/CCC2=CC[C@H](C3=CC(=O)O[C@H]3O)O[C@H]2O)C(C)(C)CCC1` [MANOALIDE]: inhibition against Phospholipase A2 was half-maximal at 0.5 µM (IC50).

`C[C@@]12CCC(=O)c3coc(c31)C(=O)c1cc3c(cc12)C(=O)C1=C(C3=O)S(=O)(=O)CCN1` [3-KETOADOCIAQUINONE A]: the half-inhibitory concentration (IC50) was above 45 µM in the data set with Vero; 1.08 µM in the data set with Plasmodium falciparum [1]; 140 µM at Phospholipase A2; 1.48 µM in data set [3]; 4.19 µM in data set [4]; 1.67 µM in the data set on Plasmodium falciparum [6]. The selectivity ratio in data set [2] and in data set [5] was 5 in each case.

Take `C[C@@]12CCC(=O)c3coc(c31)C(=O)c1cc3c(cc12)C(=O)C1=C(NCCS1(=O)=O)C3=O` [3-KETOADOCIAQUINONE B]: the IC50 is above 45 µM in the data set with Vero; 3.89 µM in the data set on Plasmodium falciparum [1]; 105 µM on Phospholipase A2; 3.75 µM in data set [3]; 9.27 µM in data set [4]; 4.12 µM in the data set on Plasmodium falciparum [6]. Besides, the selectivity ratio in data set [2] and in data set [5] was 5 each time.

As for `CO[C@]12OC(O)C3=C1[C@@](C)(CCC3=O)c1cc3c(OS(=O)(=O)O)ccc(O)c3cc1C2=O` (stereo partly specified) [XESTOSAPROL C METHYLACETAL], the IC50 was above 42 µM in the data set with Vero; above 21 µM with Plasmodium falciparum [1]; 570 µM against Phospholipase A2; 6.71 µM in data set [3]; 4.34 µM in data set [4]; above 21 µM in the data set with Plasmodium falciparum [6].

On to `C[C@@]12CC[C@H](O)[C@@H]3COC(=C31)C(=O)c1cc3c(cc12)C(=O)CC[C@@H]3O` [TETRAHYDROHALENAQUINONE A], for which the half-maximal inhibitory concentration (IC50) was above 58 µM in the data set on Vero; above 29 µM with Plasmodium falciparum [1]; 600 µM at Phospholipase A2; above 30 µM in data set [3]; above 30 µM in data set [4]; above 29 µM in the data set with Plasmodium falciparum [6].

Turning to `C[C@@]12CC[C@H](O)[C@@H]3COC(=C31)C(=O)c1cc3c(cc12)C(O)CCC3=O` (stereo partly specified) [XESTOSAPROL A], the 50% inhibitory concentration (IC50) is above 58 µM in the data set with Vero; above 29 µM in the data set on Plasmodium falciparum [1]; 1000 µM at Phospholipase A2; above 30 µM in data set [3]; above 30 µM in data set [4]; above 29 µM in the data set with Plasmodium falciparum [6].

In the case of `CC1=CCCC2(C)C1=C(O)C(=O)c1cc3c(cc12)C(=O)C=CC3=O` (stereo unspecified) [ORHALQUINONE], the IC50 in the data set with Vero is above 62 µM; with Plasmodium falciparum [1], 9.22 µM; at Phospholipase A2 it was 1570 µM; in data set [3], 0.4 µM; in data set [4], 0.41 µM; in the data set with Plasmodium falciparum [6] it was 10.9 µM. For the same compound, the selectivity ratio in data set [2] and in data set [5] was 5 each time.

`COc1cccc2c1C(=O)c1c(O)c3c(c(O)c1C2=O)C[C@@](O)(C(=O)CO)C[C@@H]3O[C@H]1C[C@H](N)[C@H](O)[C@H](C)O1` [DOXORUBICIN]: the 50% inhibitory concentration (IC50) in the data set with Vero worked out at 5.12 µM.

Take `C[C@@]12CCC(=O)c3coc(c31)C(=O)c1cc3c(cc12)C(=O)C=CC3=O` [HELENAQUINONE]: the IC50 in the data set on Vero is above 60 µM; in the data set with Plasmodium falciparum [1], above 30 µM; on Phospholipase A2, 3.7 µM; in data set [3] it was 1.57 µM; in data set [4], 0.93 µM; in the data set on Plasmodium falciparum [6], above 30 µM.

Turning to `C[C@@]12CCC(=O)c3coc(c31)C(=O)c1cc3c(O)ccc(OS(=O)(=O)O)c3cc12` [HALENAQUINOL SULFATE SODIUM], the IC50 with Vero is above 48 µM; in the data set with Plasmodium falciparum [1], above 24 µM; on Phospholipase A2, 1000 µM; in data set [3], 16.1 µM; in data set [4], 21.5 µM; in the data set with Plasmodium falciparum [6], above 24 µM.
